# Only some compounds are listed: those with a hit (about 3% of all), similar ones and a draw of the others.
# PKD1 kinase inh – inhibitors of human PKD1 kinase; inhibition, % (concentration not given with the values); PKD1 kinase fluorescence polarization assay; AID 797; 200,000 tested, 0.056% active; in the data active means inhibition above about 50%
# Cl transport mod – modulates chloride dependent transport by human KCC2 | KCC2 cells, thallium flux FluoZin-2 fluorescence | AID 1456 | 190,000 tested, 2.2% active | B-score of Tl+ flux slope (higher = more flux/activation; lower = inhibition) at 10 µM | Q9H2X9;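 active means thallium flux slope and its plate-corrected score both differing from the plate sample mean at a set confidence after two filtering rounds, in either direction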;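 further: slope of fluorescence scaled to starting intensity during 10 to 20 s after thallium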
# Target sequence (Q9H2X9 whole entry, looked up): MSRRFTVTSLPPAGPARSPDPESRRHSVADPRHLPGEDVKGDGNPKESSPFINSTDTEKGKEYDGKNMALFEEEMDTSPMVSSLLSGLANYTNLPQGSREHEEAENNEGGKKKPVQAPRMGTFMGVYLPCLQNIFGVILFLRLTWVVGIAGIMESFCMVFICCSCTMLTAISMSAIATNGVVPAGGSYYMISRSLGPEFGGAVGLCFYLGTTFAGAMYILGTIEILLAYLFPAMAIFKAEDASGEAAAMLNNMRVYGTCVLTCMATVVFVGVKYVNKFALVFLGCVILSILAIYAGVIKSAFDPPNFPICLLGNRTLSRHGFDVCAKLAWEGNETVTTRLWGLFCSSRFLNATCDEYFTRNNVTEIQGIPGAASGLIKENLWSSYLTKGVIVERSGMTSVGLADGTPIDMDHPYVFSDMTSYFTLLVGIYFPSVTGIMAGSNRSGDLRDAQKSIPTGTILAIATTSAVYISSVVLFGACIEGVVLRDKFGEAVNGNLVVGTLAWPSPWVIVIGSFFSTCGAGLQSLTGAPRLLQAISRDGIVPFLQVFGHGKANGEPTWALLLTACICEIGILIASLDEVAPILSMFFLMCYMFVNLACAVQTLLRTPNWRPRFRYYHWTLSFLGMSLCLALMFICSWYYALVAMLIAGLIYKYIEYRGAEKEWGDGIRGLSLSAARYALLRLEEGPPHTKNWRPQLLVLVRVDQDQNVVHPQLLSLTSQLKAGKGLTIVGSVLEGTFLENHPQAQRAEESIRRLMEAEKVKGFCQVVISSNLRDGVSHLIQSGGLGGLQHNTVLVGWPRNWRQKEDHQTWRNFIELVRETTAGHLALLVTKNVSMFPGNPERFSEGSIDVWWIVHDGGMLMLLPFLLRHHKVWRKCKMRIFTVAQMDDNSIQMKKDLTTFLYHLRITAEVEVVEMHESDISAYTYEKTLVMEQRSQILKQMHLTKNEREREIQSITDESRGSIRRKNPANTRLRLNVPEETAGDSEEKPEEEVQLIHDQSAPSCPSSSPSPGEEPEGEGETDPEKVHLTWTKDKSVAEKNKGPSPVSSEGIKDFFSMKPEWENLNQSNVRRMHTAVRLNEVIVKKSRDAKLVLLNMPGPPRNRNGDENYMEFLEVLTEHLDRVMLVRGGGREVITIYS
# ROMK primary – modulates human ROMK potassium channel activity; Tet-inducible ROMK, thallium flux fluorescence; actives lie on both sides; B-score at 10 µM; 130,000 tested, 2% active;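 active means signal ratio slope over the read window, or its plate-corrected B-score, at least 3 SD from the plate mean, either direction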;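 further: B-score of the F/F0 ratio slope over 7 to 12 s after thallium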
# Rad51 HR inh – blocks human Rad51 in homologous recombination | Q06609 | hRad51 DNA strand exchange, fluorescence dequenching | inhibition, % at 10 µM | 200,000 tested, 0.085% active | AID 1385;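 active means inhibition above 40% at the single screening dose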;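 further: 0% = DMSO control wells and 100% = blanks with heterologous ssDNA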
#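 material = hRad51 filaments on single-stranded DNA | timing = filaments 15 min 37 °C, then compound 30 min | signal = FRET fluorescence dequenching, excitation 485 nm, emission 520 nm | benchmarks = control wells and blank wells on each plate | evaluation = percent inhibition relative to plate controls and blanks | compound = 10 µM final, single point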
# KCC2 sec1 – confirmation of human KCC2 transport modulators. 3,700 tested, 15% active. HEK293-KCC2, thallium flux, FluoZin2 fluorescence; active compounds read high. shares compounds with Cl transport mod. normalised thallium flux (F/F0 slope) at 10 µM;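 active means thallium flux slope above the same plate's solvent-only control mean plus 3 SD; inconclusive means the two replicate wells disagree; inactive means no significant difference from solvent-only control wells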
# KCC2 bumet counter – thallium flux persisting under bumetanide in KCC2 cells, counter-screen secondary assay. shares compounds with Cl transport mod. HEK293-KCC2 + bumetanide/ouabain, thallium flux FluoZin2; active compounds read high. normalized thallium flux at 10 µM. 3,700 tested, 49% active. AID 1714;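 active means thallium entry rate above the same plate's blocked-transporter control wells by more than 3 SD; inconclusive means the two repeat wells disagree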;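 further: raw slope of fluorescence over initial fluorescence between 10 and 20 s after thallium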
# KCC2 sec2 – confirmation of human KCC2 transport modulators; HEK293-KCC2, thallium flux FluoZin2 fluorescence; actives lie on both sides; F/F0 rise rate, 10–20 s post-thallium; shares compounds with Cl transport mod; 3,700 tested, 23% active; normalized thallium flux at 10 µM;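 active means thallium flux slope more than 3 SD above or below the plate's solvent-only control mean, mostly below; inconclusive means the two repeat wells disagreed; inactive means no significant shift from solvent-only controls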;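 further: raw slope with 0.1% DMSO as baseline and bumetanide as block control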
# HEK293 Tl flux – parental HEK flux effect, counter-screen; shares compounds with Cl transport mod; 3,700 tested, 46% active; AID 1716; thallium flux rate (normalised fluorescence) at 10 µM; HEK293 parental cells, thallium flux FluoZin2, ouabain; baseline-ratio fluorescence slope, 10–20 s after thallium;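 active means thallium flux rate significantly above the same plate's solvent-only control wells, beyond their mean plus 3 SD; inconclusive means the two replicate wells gave conflicting results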
# KCC2 ouabain – modulates human KCC2 on retest with ouabain; shares compounds with Cl transport mod; HEK293-KCC2, thallium flux FluoZin2 fluorescence; bidirectional: low = inhibitor, high = activator; 3,700 tested, 48% active; raw Tl+ flux slope (below DMSO = inhibition, above = activation) at 10 µM;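 active means thallium flux slope beyond 3 SD from same-plate DMSO control mean in most replicates, usually higher, sometimes lower; inconclusive means repeat tests gave conflicting results; inactive means no significant difference from controls in most replicates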;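 further: slope of initial-normalized fluorescence between seconds 10 and 20 after thallium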
# HEK293 Tl flux2 – parental HEK flux effect, counter-screen 2. shares compounds with Cl transport mod. HEK293 parental, thallium flux FluoZin-2 fluorescence slope. thallium flux slope at 10 µM. 3,700 tested, 33% active. AID 1718;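 active means thallium flux slope above the same plate's solvent-control mean plus 3 SD in both duplicate wells; inconclusive means duplicate wells that disagreed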;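 further: run without ouabain in cells lacking the KCC2 cotransporter; slope of fluorescence scaled to its starting value between 10 and 20 s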
# * marks the source's active call; other numbers are inactive results; ? = inconclusive; / = no result given.
SMILES,PKD1 kinase inh,Cl transport mod,ROMK primary,Rad51 HR inh,KCC2 sec1,KCC2 bumet counter,KCC2 sec2,HEK293 Tl flux,KCC2 ouabain,HEK293 Tl flux2
COc1cc(/C=C2\SC(=S)N(Nc3ccccc3)C2=O)cc(OC)c1OC,-8,0.6,-1.3,1,/,/,/,/,/,/
CCOc1ccc(N(CCCCO)C(=S)NC(=O)c2ccc(C)c(Br)c2)cc1,2,13*,/,4,0.0076,0.049*,0.044*,0.029*,0.046*,0.033*
CCCS(=O)(=O)N1CCc2cc(OC)c(OC)cc2C1,0,/,/,-1,/,/,/,/,/,/
S=c1[nH]nc(-c2ccc3ccccc3n2)n1Cc1ccccc1,1,9.2*,0.51,6,0.015*,0.027*,0.036,0.029*,0.031*,0.016*
COc1ccc(NC(=O)c2ccc(-c3ccccc3Cl)o2)cc1,-1,-0.57,1.1,2,/,/,/,/,/,/
CCN(C(=O)COC(=O)c1cccc(-n2cnnn2)c1)C1CCCCC1,-4,0.67,1.2,1,/,/,/,/,/,/
Cc1cc(/C=c2\sc3nc4ccccc4n3c2=O)c(C)n1-c1ccc(C(=O)O)cc1,-4,-3.3,2.5,-38,/,/,/,/,/,/
Cc1nnsc1C(=O)NNC(=O)c1ccc(C(F)(F)F)cc1,/,-0.018,/,18,/,/,/,/,/,/
CN1CCC(OC(c2ccccc2)c2ccccc2)CC1,-9,4.7*,/,2,0.0099,0.0069,0.03,?,0.022,0.0097
O=C(COc1cccc2ccccc12)NNC(=O)c1cnccn1,-3,-0.2,0.21,0,/,/,/,/,/,/
O=C(OCc1ccccc1)N1CCCC1/C=C/CN1CCOCC1 (stereo not drawn),-4,0.38,0.83,-6,/,/,/,/,/,/
O=C(NCCCn1ncc2ccccc21)c1cc(COc2c(F)cccc2F)on1,-5,-5.9*,0.24,14,0.016,?,0.022*,0.0068,0.012*,0.0099
CC(=O)c1ccc(NC(=S)NCc2ccc(Cl)cc2Cl)cc1,-5,0.25,0.7,-3,/,/,/,/,/,/
CC(C)(C)c1csc(NNC(=O)c2ccc(Cl)cc2)n1,/,24*,0.29,11,0.01,0.03*,0.035,0.037*,0.032*,0.014*
Cc1[nH]c2ccccc2c1SCC(=O)N1CCN(c2ccccc2)CC1,1,-3.9*,/,2,0.0076,0.0043,0.022*,0.0071,0.015*,0.0095
Cc1ccc(C)c(NC(=O)CSc2nnc([C@@H](N)Cc3ccccc3)o2)c1,-2,-4.3*,/,0,0.0089,0.0067,?,0.0068,0.014*,?
Cc1cccc(-n2c(=S)[nH]c3sc4c(c3c2=O)CCc2ccccc2-4)c1,6,21*,0.79,6,0.02*,0.046*,0.035,0.04*,0.043*,0.018*
Cn1nc(C(=O)NC(C)(C)C)c2ccccc21,2,0.45,0.028,5,/,/,/,/,/,/
CC(=O)Nc1ccc(NC(=O)C(C)Sc2nnc(-c3cccs3)o2)cc1 (stereo not drawn),/,0.88,/,10,/,/,/,/,/,/
O=C(c1ccc2c3n(nc2c1)-c1ccccc1CO3)N1CCCCC1,/,-2.5*,/,-6,0.0069,?,0.032,0.0076,0.02,0.0098
CC1=NNC(=O)C1C(c1ccc(Cl)cc1)C(C#N)C#N (stereo not drawn),/,0.19,0.21,/,/,/,/,/,/,/
CCOC(=O)C1=NN(C(=O)COc2ccccc2)C(O)(c2ccc(Cl)cc2)C1 (stereo not drawn),-2,6.7*,-0.52,3,0.012*,0.029*,0.03,0.013*,0.026,?
Cc1cc(S(=O)(=O)NCc2ccc(N3CCN(C)CC3)cc2)c(C)s1,/,/,/,9,/,/,/,/,/,/
O=C(c1cc(COc2ccc(F)cc2Cl)on1)N1CCC(OCc2cccnc2)CC1,3,/,0.027,/,0.0081,0.0064,0.028,0.007,0.03*,0.01
NC(N)=Nc1nc2ccc(Cl)cc2c(=O)[nH]1,3,0.066,0.24,-7,/,/,/,/,/,/
SMILES,PKD1 kinase inh,Cl transport mod,ROMK primary,Rad51 HR inh,KCC2 sec1,KCC2 bumet counter,KCC2 sec2,HEK293 Tl flux,KCC2 ouabain,HEK293 Tl flux2
O=C(NNC(=S)NC(=O)c1ccccc1[N+](=O)[O-])c1ccccc1Cl,-8,0.11,/,1,/,/,/,/,/,/
COc1cc(C(=O)NNC2=NC(C)(C)Cc3cc(C)c(C)cc32)cc(OC)c1OC,3,-1,/,3,/,/,/,/,/,/
O=C(NC(=S)Nc1cccc([N+](=O)[O-])c1)c1ccco1,-2,28*,1.4,25,0.022*,0.079*,?,?,0.062*,0.025*
Cc1ccc(-c2ccc(/C=N/O)o2)cc1[N+](=O)[O-],-4,0.037,-1.2,19,/,/,/,/,/,/
O=C(Nc1nnc(-c2ccco2)o1)c1ccc(Cl)cc1,-2,29*,-0.26,/,0.032*,0.069*,?,0.031*,0.06*,0.017*
CCOc1ccccc1C1C(C#N)=C(N)Oc2n[nH]c(CC)c21 (stereo not drawn),7,-4.9*,/,6,0.0086,0.007,0.03,0.0064,0.02,0.0093
Cc1cc(/C=N/NC(N)=S)c(C)n1-c1ccc(Cl)c(Cl)c1,-7,-1,-0.45,4,/,/,/,/,/,/
C=CCNc1oc(Cc2cccc3ccccc23)nc1C#N,5,-4.6*,/,-7,0.006,0.0048,0.023*,0.0069,?,0.0096
COc1ccc(C(=O)On2c(-c3ccc(Br)cc3)nc3ccccc3c2=O)cc1,17,5.8*,0.49,-2,0.0062,?,0.039*,0.012*,?,0.022*
O=C(NNC(=S)Nc1cccc(Cl)c1)c1ccccc1OC(F)F,-10,6.4*,/,10,0.01,0.033*,0.034,0.017*,0.036*,0.012*
O=C1CCN(S(=O)(=O)c2ccccc2)N1,-4,-5.6*,/,/,0.009,0.0068,0.029,0.0074,0.066,0.0098
Cc1ncoc1C(=O)N1CCCC(C(=O)c2ccc(-c3ccccc3)cc2)C1 (stereo not drawn),-3,-3.3*,-0.96,-4,?,0.0062,0.03,0.0065,0.021*,?
